Active and inactive are the calls of the source. The rule behind the calls is not given here.
How the values were obtained:
HLF1 [1] = experiment: Inhibition of H2O2-induced oxidative stress in human HLF1 cells assessed as cell viability at 5 uM pretreated for 24 hrs followed by addition of 300 uM H2O2 for 2.5 hrs; type: functional, cell-based
In short: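 HFL-1 embryonic lung fibroblasts in DMEM/10% FBS, fed about 16 h before assay; 10⁴ cells seeded, 24 h later given compound in DMSO or DMSO alone for 24 h. Then 300 μM H2O2 for 2.5 h with compound still present, PBS wash, 5-day recovery in complete medium. Cells counted in triplicate with a Coulter counter; at least two experiments.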

Caenorhabditis elegans [2] = experiment: Antiaging activity in Caenorhabditis elegans Bristol isolate N2 assessed as lifespan; type: functional, organism-based
In short: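 C. elegans N2 hermaphrodites, egg-lay synchronized, moved at L4 (80-120 per condition) onto UV-killed OP50/NGM plates carrying compound in DMSO diluted in M9, or DMSO alone; 20 °C, new plates every 2 days, exposure lifelong. Day 1 adult = t0. Scored daily for touch-provoked movement and pharyngeal pumping until death. Kaplan–Meier curves, log-rank test; repeated at least twice.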

HLF1 [3] = experiment: Inhibition of H2O2-induced oxidative stress in human HLF1 cells assessed as increase in cell viability at 2 to 5 uM pretreated for 24 hrs followed by addition of 300 uM H2O2 for 2.5 hrs; type: functional, cell-based
Caenorhabditis elegans [4] = experiment: Antiaging activity in Caenorhabditis elegans Bristol isolate N2 assessed as increase in lifespan at 1 uM (reference value: 15 +/- 0.85%); type: functional
Caenorhabditis elegans [5] = experiment: Antiaging activity in Caenorhabditis elegans Bristol isolate N2 assessed as increase in lifespan at 10 uM (reference value: 15 +/- 0.85%); type: functional
Caenorhabditis elegans [6] = experiment: Antiaging activity in Caenorhabditis elegans Bristol isolate N2 assessed as increase in lifespan at 20 uM (reference value: 15 +/- 0.85%); type: functional
Caenorhabditis elegans [7] = experiment: Antiaging activity in Caenorhabditis elegans Bristol isolate N2 assessed as lifespan at 10 uM; type: functional, organism-based

**Q.** Which inhibition (HLF1 [1]) does the source give for `CCCc1cc(-c2ccc(O)cc2)no1` here?
**A.** inactive

**Q.** And the Activity (Caenorhabditis elegans [2])?
**A.** inactive

**Q.** `Cc1c(C)c2c(c(C)c1O)C=CC(C)(COCc1cc(-c3ccc(O)cc3)no1)O2` (stereo unspecified) was tested. Which Activity (HLF1 [3]) did it give?
**A.** Active

**Q.** And the ILS at 1 µM (Caenorhabditis elegans [4])?
**A.** 18%

**Q.** And the ILS at 10 µM (Caenorhabditis elegans [5])?
**A.** 18%

**Q.** And the ILS at 20 µM (Caenorhabditis elegans [6])?
**A.** 20%

**Q.** What does the source list for `COc1c(C)c(C)c2c(c1C)CCC(C)(COCc1cc(-c3ccc(O)cc3)no1)O2` (stereo unspecified)?
**A.** inhibition (HLF1 [1]): inactive; Activity (Caenorhabditis elegans [2]): inactive

**Q.** Which results are given for `OCc1cc(-c2ccc(O)cc2)no1`?
**A.** inhibition (HLF1 [1]): inactive; Activity (Caenorhabditis elegans [2]): inactive

**Q.** What does the source list for `Oc1ccc(-c2cc(-c3ccccc3)on2)cc1`?
**A.** inhibition (HLF1 [1]): inactive; Activity (Caenorhabditis elegans [2]): inactive

**Q.** Which results are given for `O=c1c(O)c(-c2ccc(O)c(O)c2)oc2cc(O)cc(O)c12`?
**A.** Activity (HLF1 [3]): Active; Activity (Caenorhabditis elegans [7]): inactive

**Q.** How did the inhibition (HLF1 [1]) turn out when `Cc1c(C)c2c(c(C)c1O)C=CC(C)(COCc1cc(-c3ccc(F)cc3)no1)O2` (stereo unspecified) was run?
**A.** inactive

**Q.** What about the Activity (Caenorhabditis elegans [2]) of the same compound?
**A.** inactive

— ChEMBL document CHEMBL3352704, “Microwave-assisted synthesis of 3,5-disubstituted isoxazoles and evaluation of their anti-ageing activity” (2014)
